This is a sample that favours compounds with a hit; in the whole collection about 1.5% have one here.
Runt-SMMHC FRET – blocks binding of human RUNX1 Runt domain to CBFb-SMMHC. Cerulean-Runt/Venus-CBFb-SMMHC FRET ratio 530/480, 1 h. hit rate 0.74% among 220,000. inhibition, % at 20 µM;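 active = mean inhibition across duplicate retests at 20 µM reaching about 50%, limit read from the data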;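 also: inhibitors lower the FRET ratio by blocking Runt binding to CBFb-SMMHC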
RanGTP-Imp inh – disruptors of Ran-importin-beta complex formation – biochemical, FRET, CFP-Ran, YFP-importin-beta, homogeneous, primary screen; inhibition, % (test concentration not listed); AID 2216; cell-free CFP-Ran/YFP-importin-beta FRET ratio; hit rate 1.1% among 300,000;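 active = more than half of the replicate wells show a fall in the fluorescence ratio signal beyond about 16%, limit read from the data, passing the limit was not always enough; inconclusive = exactly half of the replicate wells pass the set limit; inactive = fewer than half of replicates pass the limit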
CaV13 FRET inh – Primary screen for inhibitors of IQ motif and Ca2+-dependent inactivation inhibitor domain binding in CACNA1D, Förster resonance energy transfer in living cells, …. HEK cells, CFP/YFP FRET ICDI-IQ, plate reader, 10 min; percent FRET-ratio fall versus neutral wells. inhibition, % at 12.3 µM. hit rate 0.098% among 340,000;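 active = mean replicate inhibition of at least 30% and at least 1% of replicates passing that level; inconclusive = only one of the two criteria is met; inactive = neither criterion is met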
Hck-Nef inh – human Hck-Nef kinase inhibition; P08631; Recombinant Hck-YEEI plus Nef, Z-Lyte FRET kinase assay; inhibition, % at 20 µM; hit rate 0.68% among 220,000; AID 463187;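 active = Hck-Nef kinase inhibition above about 50%, limit read from the data; inactive = inhibition below that limit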
Target sequence (P08631 whole entry, looked up): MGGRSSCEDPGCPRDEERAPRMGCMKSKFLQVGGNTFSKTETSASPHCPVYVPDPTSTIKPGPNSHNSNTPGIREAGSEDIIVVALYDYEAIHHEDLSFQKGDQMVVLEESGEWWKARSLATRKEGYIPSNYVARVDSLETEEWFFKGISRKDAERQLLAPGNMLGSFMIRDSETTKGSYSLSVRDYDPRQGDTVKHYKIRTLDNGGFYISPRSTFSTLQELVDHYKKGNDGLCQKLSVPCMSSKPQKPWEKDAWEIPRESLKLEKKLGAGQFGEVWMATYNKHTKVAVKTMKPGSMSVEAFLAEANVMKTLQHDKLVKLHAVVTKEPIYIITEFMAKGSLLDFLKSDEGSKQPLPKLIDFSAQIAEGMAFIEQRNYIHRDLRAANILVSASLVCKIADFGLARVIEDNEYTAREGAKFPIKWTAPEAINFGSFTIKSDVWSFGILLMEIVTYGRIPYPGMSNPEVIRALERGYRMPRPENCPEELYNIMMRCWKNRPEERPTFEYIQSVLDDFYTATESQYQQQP
Runt-CBFb FRET – Runt domain-CBFb interaction inhibition; Q01196+Q13951; Cerulean-Runt/Venus-CBFb FRET ratio 530/480, 1 h; inhibition, % at 20 µM; hit rate 0.46% among 220,000;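 active = inhibition over about 50% at 20 µM in the single-dose screen, limit read from the data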
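test system = Cerulean-tagged RUNX1 Runt domain (FRET donor) fusion protein | reagent = Venus-CBFb binding partner, 100 nM | incubation = protein complex preformed 1 h, compound exposure 1 h, room temperature, dark | detection = FRET fluorescence | read-out basis = loss of energy transfer signal | controls = 5 µM unlabeled CBFb as full-inhibition high control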
YIC FRET counter – counter-screen YIC FRET for RanGTP-importin-beta inhibitors | shares compounds with RanGTP-Imp inh | Purified YIC probe, intramolecular FRET ratio YFP/CFP | IC50, µM | hit rate 40% among 1,000 | AID 435026;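 active = fitted half-maximal inhibitory concentration no more than tenfold above the top dose tested; inconclusive = flat fit with 30 to 70% activity, or poor fit; inactive = half-maximal concentration beyond tenfold above the top dose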
Large screens that a line does not name were inactive (follow-up assays come after a bar, where shown).

COc1cc2c(cc1NC(=S)Nc1cccc3ccccc13)oc1ccccc12	RanGTP-Imp inh 18 | YIC FRET counter inactive
N#CC1=C(N)OC2=C(CCc3ccccc32)C1c1ccccc1 (centres undefined)	RanGTP-Imp inh 18 | YIC FRET counter inactive
Cc1c(OCC(=O)NCc2cccnc2)ccc2c3c(c(=O)oc12)CCC3	none (no result: Runt-SMMHC FRET, Hck-Nef inh, Runt-CBFb FRET)
Cc1cccc(N2CCN(C(=O)C3COc4ccccc4O3)CC2)c1C (centres undefined)	RanGTP-Imp inh 26 | YIC FRET counter inactive
Fc1ccc(N/N=C/C=C/c2ccccc2)c(F)c1	RanGTP-Imp inh 20 | YIC FRET counter inactive
Cc1ccccc1-n1c(=O)cc(N2CC(C)OC(C)C2)[nH]c1=O (centres undefined)	RanGTP-Imp inh 63 | YIC FRET counter inactive
N#Cc1c2n(c3c(N)ncnc13)CCCCC2	none
O=C(Nc1cccc(O)c1)c1cccc(C(=O)Nc2cccc(O)c2)c1	none (no result: Runt-SMMHC FRET, Hck-Nef inh, Runt-CBFb FRET)
Cc1cccc(-n2c(C)cc(/C=C3\C(=N)N4N=C(CC(C)C)SC4=NC3=O)c2C)c1	RanGTP-Imp inh 26 | YIC FRET counter inactive
Cc1ccc(N(CC(=O)N/N=C/c2cc(C)n(-c3ccccc3)c2C)S(C)(=O)=O)c(C)c1	none (no result: CaV13 FRET inh)
CCCCc1cc(-c2n[nH]c(=S)o2)c2ccccc2n1	RanGTP-Imp inh 20 (no result: Runt-SMMHC FRET, Hck-Nef inh, Runt-CBFb FRET) | YIC FRET counter inactive
CCC(C)c1ccc(OCC(=O)O)cc1 (centres undefined)	RanGTP-Imp inh 24 | YIC FRET counter inactive
CCOC(=O)N1CCN(c2cc(=O)n(-c3ccccc3C)c(=O)[nH]2)CC1	RanGTP-Imp inh 36 | YIC FRET counter inactive
Cc1c(-c2ccc(Cl)cc2)oc(=O)c2c(N)n(-c3ccccc3)nc12	none
CC(C)=CCC[C@](C)(OC1OC(COC2OCC(O)C(O)C2O)C(O)C(O)C1O)C1CC[C@]2(C)C1C(O)CC1[C@@]3(C)CCC(O[C@@H]4O[C@H](CO)C(O)C(O)C4O[C@@H]4OC(CO)C(O)C(O)C4O)C(C)(C)C3CC[C@]12C (some centres undefined)	none (no result: Runt-SMMHC FRET, RanGTP-Imp inh, Hck-Nef inh, Runt-CBFb FRET)
CC(C)NC(=O)NC(=O)COC(=O)c1ccccc1O	RanGTP-Imp inh 16 | YIC FRET counter inactive
CCCn1c(O)c(C=Nc2ccccc2)sc1=S	RanGTP-Imp inh 27 | YIC FRET counter 12
Cc1c(OCC(=O)NCc2ccncc2)ccc2c3c(c(=O)oc12)CCC3	RanGTP-Imp inh 17 (no result: Runt-SMMHC FRET, Hck-Nef inh, Runt-CBFb FRET) | YIC FRET counter inactive
CCOc1ccccc1NC(=O)c1ccc(NC(=O)C2CCCO2)cc1 (centres undefined)	none (no result: Runt-SMMHC FRET, Hck-Nef inh, Runt-CBFb FRET)
O=C(O)CN1C(=O)C2C3CCC(C3)C2C1=O (centres undefined)	none (no result: Runt-SMMHC FRET, RanGTP-Imp inh, Hck-Nef inh, Runt-CBFb FRET)
COc1ccc(C2C(C#N)=C(N)N(N(C)C)C3=C2C(=O)CC(C)(C)C3)cc1 (centres undefined)	none (no result: Runt-SMMHC FRET, Hck-Nef inh, Runt-CBFb FRET)
COc1cc(OC)cc(C(=O)N(Cc2ccco2)c2c(N)n(Cc3ccccc3)c(=O)[nH]c2=O)c1	none (no result: Runt-SMMHC FRET, RanGTP-Imp inh, Hck-Nef inh, Runt-CBFb FRET)
O=C(CCNC(=O)c1ccc(Br)cc1)NNC(=O)C1COc2ccccc2O1 (centres undefined)	none (no result: Runt-SMMHC FRET, Hck-Nef inh, Runt-CBFb FRET)
Cc1c(CC(=O)N2CCN(C(=O)C3COc4ccccc4O3)CC2)c(=O)oc2c(C)c(O)ccc12 (centres undefined)	RanGTP-Imp inh 24 (no result: Runt-SMMHC FRET, Hck-Nef inh, Runt-CBFb FRET) | YIC FRET counter 14
N#C/C(=C\c1cccs1)c1nc2ccccc2[nH]1	none
CC1=C(C(=O)N(C(C)C)C(C)C)CC(CC(=O)NCc2ccco2)C(=O)N1CCCN1CCCC1=O (centres undefined)	none (no result: Runt-SMMHC FRET, RanGTP-Imp inh, Hck-Nef inh, Runt-CBFb FRET)
Cc1ccc(OCc2nnc(SCC(=O)CC(=O)Nc3ccccc3)o2)cc1	RanGTP-Imp inh 27 | YIC FRET counter inactive
COC(=O)C1=CN(C(C)c2ccccc2)C=C(C(=O)OC)C1c1cc(OC)c(OC)c(OC)c1 (centres undefined)	none (no result: Runt-SMMHC FRET, Hck-Nef inh, Runt-CBFb FRET)
C/C(N)=C(/C#N)C(=O)COc1ncnc2ccccc12	RanGTP-Imp inh 22 (no result: Runt-SMMHC FRET, Runt-CBFb FRET) | YIC FRET counter inactive
N#C/C(=C/c1ccc(O)c(O)c1)c1nc2ccccc2[nH]1	RanGTP-Imp inh 39 (no result: Runt-SMMHC FRET, Hck-Nef inh, Runt-CBFb FRET) | YIC FRET counter 3.9
COc1cccc(-c2cc(C(F)(F)F)n3ncc(S(=O)(=O)c4ccccc4)c3n2)c1	RanGTP-Imp inh 35 | YIC FRET counter 43
O=C(CC1SC(N2CCOCC2)=NC1=O)Nc1cc([N+](=O)[O-])ccc1Cl (centres undefined)	none
Cc1ccc(-c2nn3c(C)nnc3s2)cc1NC(=O)c1ccc(-c2cccc(Cl)c2)o1	none
